Here are results for one molecule from ChEMBL document CHEMBL1147981, “Small molecule activators of SIRT1 as therapeutics for the treatment of type 2 diabetes” (Nature, 2007).

The structures appear in SMILES notation. Activity calls are given as the source filed them. No cut-off for these calls is given here. A value given as a limit tells only on which side of the number the result lay.

The target in assay [1] is T1, NAD-dependent protein deacetylase sirtuin-1 (Homo sapiens) (UniProt Q96EB6).
T1 sequence (whole entry): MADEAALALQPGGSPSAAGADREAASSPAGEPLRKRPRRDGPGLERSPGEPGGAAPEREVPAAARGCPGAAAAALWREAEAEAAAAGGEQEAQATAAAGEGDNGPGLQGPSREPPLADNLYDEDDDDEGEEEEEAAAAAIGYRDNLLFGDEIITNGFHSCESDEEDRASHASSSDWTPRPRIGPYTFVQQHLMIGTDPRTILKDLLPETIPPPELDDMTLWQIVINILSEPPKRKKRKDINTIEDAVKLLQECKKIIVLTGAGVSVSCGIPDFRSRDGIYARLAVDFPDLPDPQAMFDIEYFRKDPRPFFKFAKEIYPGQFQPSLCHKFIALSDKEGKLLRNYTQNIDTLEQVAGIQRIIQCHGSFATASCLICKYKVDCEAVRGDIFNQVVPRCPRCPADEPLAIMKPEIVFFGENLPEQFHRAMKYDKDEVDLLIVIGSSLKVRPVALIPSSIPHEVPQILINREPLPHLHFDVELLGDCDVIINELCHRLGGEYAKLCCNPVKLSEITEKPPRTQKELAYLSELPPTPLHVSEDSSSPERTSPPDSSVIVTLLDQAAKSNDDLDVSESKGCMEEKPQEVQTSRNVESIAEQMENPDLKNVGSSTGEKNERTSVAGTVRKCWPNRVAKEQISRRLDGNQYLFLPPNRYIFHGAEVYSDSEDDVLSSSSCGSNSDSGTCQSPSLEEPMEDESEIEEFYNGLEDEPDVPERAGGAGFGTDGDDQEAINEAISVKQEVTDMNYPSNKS
Briefly: Activation of human SIRT1-C construct by mass spectrometry assay relative to control.

The target in assay [2] is T1, NAD-dependent protein deacetylase sirtuin-1 (Homo sapiens). Briefly: Activation of human SIRT1-G (235-664) construct by mass spectrometry assay relative to control.
Assay [3] has the same target. Put plainly: Activation of human SIRT1-E (225-664) construct by mass spectrometry assay relative to control.
The test system of assay [4] is Mus musculus. Briefly: Reduction of blood glucose level in DIO C57BL/6 mouse model at 500 mg/kg, po after 4 weeks. On the set-up: dose 500 mg/kg. It is filed as functional, organism-based. Put shortly:
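Male C57BL/6 mice, started at nine weeks, fed 60%-fat diet until mean weight ~40 g; 6-10 per group; once-daily oral gavage in 2% HPMC + 0.2% DOSS. Fed glucose at 2, 4, 6, 8, 10 weeks; IPGTT after 5 weeks; ITT after 10 weeks. One-way ANOVA with Dunnett's test vs control, p<0.05.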

Assay [5] concerns the target T1, NAD-dependent protein deacetylase sirtuin-1 (Homo sapiens). Put plainly: Activation of human SIRT1-F (230-664) construct by mass spectrometry assay relative to control.
Assay [6] has the same target. Briefly: Activation of human SIRT1 assessed as decrease in Km of enzyme for acetylated peptide substrate by mass spectrometry assay.
In assay [7] the target is T2, NAD-dependent protein deacetylase sirtuin-2 (Homo sapiens, UniProt Q8IXJ6).
T2 sequence (Q8IXJ6 whole entry): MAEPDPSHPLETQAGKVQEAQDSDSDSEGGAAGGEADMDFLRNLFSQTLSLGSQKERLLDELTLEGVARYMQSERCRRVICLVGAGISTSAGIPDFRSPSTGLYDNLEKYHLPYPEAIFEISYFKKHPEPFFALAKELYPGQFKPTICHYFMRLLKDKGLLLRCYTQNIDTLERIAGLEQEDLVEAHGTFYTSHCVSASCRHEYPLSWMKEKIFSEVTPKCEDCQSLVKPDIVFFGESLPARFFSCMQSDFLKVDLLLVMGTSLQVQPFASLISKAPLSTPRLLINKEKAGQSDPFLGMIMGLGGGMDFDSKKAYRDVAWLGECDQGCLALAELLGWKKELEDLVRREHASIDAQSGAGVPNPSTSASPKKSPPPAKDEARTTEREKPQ
Briefly: Activation of SIRT2 by mass spectrometry assay.

The species entered for assay [8] is Mus musculus. Briefly: Reduction of insulin level in chow-fed C57BL/6 mouse. Format: functional, organism-based.
Assay [9] deals with T1, NAD-dependent protein deacetylase sirtuin-1 (Homo sapiens). Briefly: Activation of human SIRT1-D (219-664) construct by mass spectrometry assay relative to control.
The target is the same in assay [10]. Put plainly: Activation of human SIRT1-B (172-664) construct by mass spectrometry assay relative to control.
The target in assay [11] is T3, NAD-dependent protein deacetylase sirtuin-3, mitochondrial (Homo sapiens, UniProt Q9NTG7).
T3 sequence (Q9NTG7 whole entry): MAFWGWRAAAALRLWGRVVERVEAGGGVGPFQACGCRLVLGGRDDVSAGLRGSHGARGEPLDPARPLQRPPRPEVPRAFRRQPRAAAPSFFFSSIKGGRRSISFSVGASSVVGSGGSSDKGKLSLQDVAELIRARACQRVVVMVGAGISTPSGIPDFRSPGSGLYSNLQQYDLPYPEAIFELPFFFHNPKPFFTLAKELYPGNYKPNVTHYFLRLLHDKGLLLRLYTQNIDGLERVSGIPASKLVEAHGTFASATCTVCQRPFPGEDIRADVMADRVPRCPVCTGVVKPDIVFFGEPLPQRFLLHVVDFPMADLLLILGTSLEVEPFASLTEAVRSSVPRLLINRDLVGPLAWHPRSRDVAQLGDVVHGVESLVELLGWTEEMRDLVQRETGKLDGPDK
Briefly: Activation of SIRT3 by mass spectrometry assay.

The target in assay [12] is T1, NAD-dependent protein deacetylase sirtuin-1 (Homo sapiens). Put plainly: Activation of human SIRT1-A (156-664) construct by mass spectrometry assay relative to control.
Assay [13] has as its system Mus musculus. Put plainly: Effect on body weight in diabetic Lep ob/ob mouse model at 1000 mg/kg, po. Format: functional, organism-based. On the set-up: dose 1000 mg/kg. Put shortly: (§1)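 ob/ob mice received at 6 weeks, kept on 60%-fat diet from at least one week before study; ~40-45 g; grouped by body weight and glucose; once-daily oral gavage in 2% HPMC + 0.2% DOSS. One-way ANOVA with Dunnett's test vs control, p<0.05.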

Assay [14] has as its target T1, NAD-dependent protein deacetylase sirtuin-1 (Homo sapiens). Briefly: Activation of human SIRT1 expressed in Escherichia coli BL21 by mass spectrometry assay.
Assay [15] deals with Mus musculus. Put plainly: Reduction of blood glucose level in diabetic Lep ob/ob mouse model at 1000 mg/kg, po after 3 weeks. Format: functional, organism-based. On the set-up: dose 1000 mg/kg. Put shortly:
as §1

In assay [16] the target is T1, NAD-dependent protein deacetylase sirtuin-1 (Homo sapiens). Put plainly: Activation of SIRT1 in human U2OS cells assessed as decrease in p53 deacetylation level at 100 uM. It is filed as cell-based. Summed up:
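U-2 OS cells plated at 1.5 X 10⁴ cells/well; compounds (DMSO) added after 24 h, then doxorubicin (1 μg/ml final) to induce p53. Replicate plates were co-treated with a SIRT1-specific inhibitor. Cells were fixed, permeabilized and immunostained for Ac-Lys382-p53 and beta-tubulin, with infrared scanning. Signals were background-corrected, normalized to tubulin, then to vehicle (% acetylated p53).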

The target is the same in assay [17]. Briefly: Activation of human SIRT1-H (240-664) construct by mass spectrometry assay relative to control.

What is called EC50 is the concentration that produces a half-maximal response. A low value points to higher potency in that assay. As for `Oc1ccc(/C=C/c2cc(O)cc(O)c2)cc1` [RESVERATROL], the Activity worked out at 1.9 in assay [1]; 1.2 in assay [2]; 1.3 in assay [3]; 1.1 in [5]; 1.3 in assay [9]; 1.7 in assay [10]. Besides, the results for the Activity in [12], in [14] and in assay [17] were 1.8, 201% and 1.2, respectively. Further, the result (in the assay with Mus musculus [4]; in assay [6]; in the assay listed under Mus musculus [8]; in the assay on Mus musculus [15]; in [16]) was Active. Besides, the EC50 in [7] and in [11] was above 300 µM throughout. Further, the result with Mus musculus [13] was inactive.
